# Assay results as given in PubChem BioAssay AID624006 (Broad Institute, 2012).
# Several values for one entry are separate records, joined by “and”; a condition that tells them apart may be missing. Identical values can stand only once.
# Tested on: Candida albicans CaCi-2 growth, Alamar Blue fluorescence, 48 h
# Assay: C. albicans growth inhibitors tested alone, no partner drug – CaCi-2 strain, Alamar Blue, dry powder, set 4, dose response (AID 624006)
# Summary of the method: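 System: Candida albicans CaCi-2, a fluconazole-resistant isolate, whole cells / Amount: inoculum A600 0.00015 / Medium: RPMI 1640 with MOPS buffer, uridine and glucose / Incubation: 48 h static compound exposure at 37 °C, then 2 h Alamar Blue / Signal: Alamar Blue fluorescence / Control set: amphotericin 10 µM final as positive control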
row,SMILES,AC50
1,CCOC(=O)N1C(=O)C2(CCCCC2)N(c2ccc(Cl)cc2)C1=S,65.7 nM
2,CCOC(=O)N1C(=O)C2(CCCCC2)N(c2ccc(C#N)cc2)C1=S,88.9 nM
3,CCOC(=O)N1C(=O)C2(CCCCC2)N(c2ccccc2)C1=S,202 nM
4,CCOC(=O)N1C(=O)C2(CCCCC2)N(c2ccc(C)cc2)C1=S,223 nM and 253 nM
5,CC1/C=C/C=C\C=C\C=C\C=C\C=C\C=C\C(O[C@H]2OC(C)C(O)C(N)C2O)CC2OC(O)(CC(O)CC(O)C(O)CCC(O)CC(O)CC(=O)OC(C)C(C)C1O)CC(O)C2C(=O)O (some centres not stated),64.5 nM
6,CCOC(=O)N1C(=O)C2(CCCCC2)N(c2cccc(C)c2)C1=S,194 nM
7,CCOC(=O)N1C(=O)C2(CCCCC2)N(c2ccc(F)cc2)C1=S,39.9 nM
